Measurements published in ChEMBL document CHEMBL1147139, “Synthesis and pharmacological evaluation of a selected library of new potential anti-inflammatory agents bearing the gamma-hydroxybutenolide scaffold: a new class of inhibitors of prostanoid production through the selective modulation of microsomal prostaglandin E synthase-1 expression” (J Med Chem, 2007).
Calls of active or inactive are those of the source. No cut-off for these calls is given here. Residues, ends and D or L forms follow the SMILES beside them. *: point of attachment. Cbz = O=C(OCc1ccccc1)*

Experiments:
RAW264.7 [1] = assay: Inhibition of NF-kappaB DNA binding in LPS-stimulated mouse RAW264.7 cells at 10 uM; type: cell-based
Procedure, shortened: (§1)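 EMSA: RAW 264.7 cells (1.5 × 10^6/well) preincubated 30 min with compound, then LPS (1 µg/mL) for 1 h. Nuclear extracts (6 µg) incubated on ice for 15 min with 32P-end-labelled consensus NF-κB oligonucleotide and poly(dI-dC), pH 8.0. Complexes resolved on native 6% PAGE and detected by autoradiography. Two independent experiments.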

[2] = target: Acidic phospholipase A2 2 (Naja naja) (UniProt P15445); assay: Inhibition of Naja naja venom sPLA2 at 10 uM
Procedure, shortened: (§2)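 Radiometric sPLA2 assay on [3H]oleate-labeled, autoclaved E. coli CECT 101 membranes. Enzyme in 100 mM Tris-HCl/1 mM CaCl2, pH 7.5, preincubated 5 min at 37 °C with compound (10 µM) or vehicle. Then 15 min with labeled membranes, stopped with ice-cold BSA (0.07% w/v final). Supernatant radioactivity counted after centrifugation; % inhibition, mean ± SEM, n = 6.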

[3] = target: Phospholipase A2, major isoenzyme (Sus scrofa) (UniProt P00592); assay: Inhibition of pig sPLA2 at 10 uM
Procedure, shortened: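 sPLA2 (human recombinant synovial group IIA; porcine pancreatic group IB) in 100 mM Tris-HCl/1 mM CaCl2, pH 7.5, preincubated 5 min at 37 °C with compound (10 µM) or vehicle. 15 min incubation with [3H]oleate-labelled autoclaved E. coli membranes as substrate. Stopped with ice-cold BSA (0.07% final), centrifuged, supernatant radioactivity counted. Mean ± SEM, n = 6.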

[4] = target: T1, Phospholipase A2 (Apis mellifera) (UniProt P00630); assay: Inhibition of bee venom sPLA2 at 10 uM; procedure, shortened: as §2
T1 sequence (whole entry): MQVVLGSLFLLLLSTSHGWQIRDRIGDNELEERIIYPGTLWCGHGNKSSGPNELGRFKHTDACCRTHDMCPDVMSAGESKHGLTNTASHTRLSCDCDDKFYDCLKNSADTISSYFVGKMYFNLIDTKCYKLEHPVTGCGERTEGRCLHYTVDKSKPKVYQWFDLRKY

RAW264.7 [5] = assay: Inhibition of NF-kappaB DNA binding in LPS-stimulated mouse RAW264.7 cells; type: cell-based; procedure, shortened: as §1
RAW264.7 [6] = assay: Inhibition of PGE2 production in LPS-stimulated mouse RAW264.7 cells at 1 uM after 18 hrs; type: functional
Procedure, shortened: (§3)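 RAW 264.7 macrophages (1.5 × 10^6 cells/mL) co-incubated with E. coli 0111:B4 LPS (1 µg/mL) and compound or vehicle at 37 °C (induction phase). PGE2 in supernatants measured by radioimmunoassay; MTT reduction checked cytotoxicity. Mean ± SEM, n = 6; IC50 from at least four concentrations.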

RAW264.7 [7] = assay: Inhibition of PGE2 production in LPS-stimulated mouse RAW264.7 cells at 1 uM after 2 hrs; type: functional
Procedure, shortened: (§4)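 Post-induction phase: RAW264.7 cells that had already expressed COX-2 and mPGES-1 after LPS stimulation were given compound for 2 h in fresh medium supplemented with arachidonic acid. PGE2 in supernatants was quantified by radioimmunoassay. Mean ± SEM, n = 6.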

RAW264.7 [8] = assay: Inhibition of mPGES1 expression in LPS-stimulated mouse RAW264.7 cells after 2 hrs by Western blot analysis; type: functional, cell-based
Mus musculus [9] = organism: Mus musculus; assay: Decrease of mPGES1 expression in zymosan-stimulated Swiss mouse air pouch model after 24 hrs; type: functional, organism-based
Procedure, shortened: (§5)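 Female Swiss mice (25-30 g) air pouch; six days after initial air injection, 1 mL of 1% (w/v) zymosan in saline injected into pouch, compound given intrapouch at the same time. Exudate collected after 24 h; cell pellets analysed by Western blot for COX-2, mPGES-1 and β-actin. Densitometry expressed as percentage of zymosan control band intensity.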

Mus musculus [10] = organism: Mus musculus; assay: Inhibition of COX2 expression in zymosan-stimulated Swiss mouse air pouch model after 24 hrs; type: functional, organism-based; procedure, shortened: as §5
RAW264.7 [11] = assay: Inhibition of COX2 expression in LPS-stimulated mouse RAW264.7 cells after 2 hrs by Western blot analysis; type: functional, cell-based
RAW264.7 [12] = assay: Inhibition of PGE2 production in LPS-stimulated mouse RAW264.7 cells at 10 uM after 18 hrs; type: functional; procedure, shortened: as §3
RAW264.7 [13] = assay: Inhibition of PGE2 production in LPS-stimulated mouse RAW264.7 cells at 10 uM after 2 hrs; type: functional; procedure, shortened: as §4
THP-1 = assay: Inhibition of COX2 expression in LPS-stimulated human THP1 cells at 1 uM by Western blot analysis; type: functional, cell-based
Procedure, shortened: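 THP-1 human monocytic cells (1 × 10^6 cells/mL, RPMI with 10% FBS) incubated 18 h with LPS (1 µg/mL) plus compound. Lysates taken, total fraction (30 µg protein) run on SDS-15% PAGE, then blotted with polyclonal anti-COX-2 (1/200), peroxidase secondary and chemiluminescence detection.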

RAW264.7 [14] = assay: Inhibition of PGE2 production in LPS-stimulated mouse RAW264.7 cells after 18 hrs; type: functional, cell-based; details: RAW264.7, 18 h; procedure, shortened: as §3
RAW264.7 [15] = assay: Inhibition of NF-kappaB DNA binding in LPS-stimulated mouse RAW264.7 cells at 1 uM; type: cell-based; procedure, shortened: as §1

Chain of Acidic phospholipase A2 2 (Naja naja) (P15445 whole entry): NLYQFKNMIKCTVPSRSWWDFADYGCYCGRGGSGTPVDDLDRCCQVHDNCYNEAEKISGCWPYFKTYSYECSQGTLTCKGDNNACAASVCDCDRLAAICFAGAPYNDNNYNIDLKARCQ
Chain of Phospholipase A2, major isoenzyme (Sus scrofa) (P00592 23-146 limits assumed): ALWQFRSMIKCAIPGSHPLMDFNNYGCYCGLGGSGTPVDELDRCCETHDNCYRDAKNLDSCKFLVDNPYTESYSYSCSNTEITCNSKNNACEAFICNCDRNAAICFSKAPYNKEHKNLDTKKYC

Compound	inhibition [2]	inhibition [3]	inhibition [4]	other results
CC(C)C[C@@H](C=O)NC(=O)[C@H](CC(C)C)NC(=O)[C@H](CC(C)C)NC(=O)OCc1ccccc1 (Cbz-Leu-Leu-Leu-aldehyde)				Activity (RAW264.7 [1]): Active
O=C1OC(O)C(c2ccc(-c3ccccc3)cc2)=C1Br (stereo not drawn)	7.5%	26%	14.4%	
O=C1OC(O)C(c2csc3ccccc23)=C1Br (stereo not drawn)	15.4%	33.5%	9.8%	
CCc1c(CC(N)=O)c2cc(OCCCP(=O)(O)O)ccc2n1Cc1ccccc1	2.7%	6.8%	0%	Activity (RAW264.7 [5]): inactive
O=C1OC(O)C(c2ccc3ccccc3c2)=C1Br (stereo not drawn)	9.2%	27.7%	14.7%	
C[C@@H]1C[C@H]2[C@@H]3CCC4=CC(=O)C=C[C@]4(C)[C@@]3(F)[C@@H](O)C[C@]2(C)[C@@]1(O)C(=O)CO [DEXAMETHASONE]				Activity (RAW264.7 [6]): 3.4 ng/mL; Activity (RAW264.7 [7]): 0.21 ng/mL; Activity (RAW264.7 [8]): Active; Activity (Mus musculus [9]): Active; Activity (Mus musculus [10]): Active; Activity (RAW264.7 [11]): Active
O=C1OC(O)C(c2cccc3ccccc23)=C1Br (stereo not drawn)	8.6%	13.7%	0%	
O=C1OC(O)C(c2cccc3c2Sc2ccccc2S3)=C1Br (stereo not drawn)	1.5%	0%	0%	
CCCCc1ccc(C2=C(Br)C(=O)OC2O)cc1 (stereo not drawn)	26%	35.1%	32.9%	
O=C1OC(O)C(c2cc3ccccc3s2)=C1Br (stereo not drawn)	3.4%	18.7%	0%	Activity (RAW264.7 [6]): 10.7 ng/mL; Activity (RAW264.7 [12]): 6.7 ng/mL; Activity (RAW264.7 [7]): 0.23 ng/mL; Activity (RAW264.7 [13]): 0.22 ng/mL; Activity (RAW264.7 [8]): Dose-dependent effect; Activity (THP-1): inactive; Activity (Mus musculus [9]): Active; Activity (RAW264.7 [5]): Dose-dependent effect; IC50 (RAW264.7 [14]): 1.8 µM; Activity (RAW264.7 [11]): inactive
O=C1OC(O)C(c2ccc(Oc3ccccc3)cc2)=C1Br (stereo not drawn)	1%	7.8%	2.1%	
CS(=O)(=O)Nc1ccc([N+](=O)[O-])cc1OC1CCCCC1 [NS-398]				Activity (RAW264.7 [13]): 0.07 ng/mL
O=C1OC(O)C(c2cccc3c2oc2ccccc23)=C1Br (stereo not drawn)	0%	38.6%	20.4%	
O=C1OC(O)C(c2ccc3ccccc3c2)=C1c1ccc2ccccc2c1 (stereo not drawn)	9.1%	22.5%	25.2%	
CC(=O)O[C@@H]1O[C@@H](C2=CC(=O)OC2O)C[C@@H]2[C@@H]1CC[C@H]1[C@@]2(C)CC[C@H]2C(C)(C)CCC[C@]12C (stereo partly drawn) [PETROSASPONGIOLIDE M]	5.4%	11.4%	60.8%	Activity (RAW264.7 [6]): 7.3 ng/mL; Activity (RAW264.7 [7]): 0.22 ng/mL; Activity (RAW264.7 [15]): Active
